Experimental findings from ChEMBL document CHEMBL1141770, “Antineoplastic agents. 515. Synthesis of human cancer cell growth inhibitors derived from 3,4-methylenedioxy-5,4'-dimethoxy-3'-amino-Z-stilbene” (J Nat Prod, 2005) are described below.

The species named for series [1] is Bos taurus. As to the kind of experiment: Displacement of [3H]colchicine from bovine tubulin at 2 uM. In a few lines: (§1)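 Bovine brain tubulin at 0.1 mg/mL (1.0 µM) incubated with 5.0 µM [3H]colchicine and inhibitor at the stated concentration. Read-out is inhibition of radiolabel binding to tubulin, in % ± SD.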
On the technique in general: Displacement assays read how much labelled ligand stays bound in the presence of the test substance.

The species named for series [2] is Bos taurus. As to the kind of experiment: Displacement of [3H]vinblastine from bovine tubulin at 10 uM. The procedure, abridged:
(§2)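 Bovine brain tubulin at 0.5 mg/mL (5.0 µM) with 5 µM [3H]vinblastine and inhibitor as stated, in 0.5 mM MgCl2, 0.1 M MES pH 6.9 and 4% (v/v) DMSO. Incubated 30 min at 20–22 °C. Bound label separated by centrifugal gel filtration on syringe columns at 2,000 rpm; result is % inhibition ± SD.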

The species named for series [3] is Bos taurus. In words: Displacement of [3H]vinblastine from bovine tubulin at 80 uM. The procedure, abridged: as §2
A further series has as its system P388. As to the kind of experiment: Cytotoxicity against mouse P388 cells by sulforhodamine B method. Type of series: functional. In a few lines:
(§3)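 Sulforhodamine B assay, with growth inhibition read as reduced formation of cellular protein.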
(Sulforhodamine B stains cellular protein and so reports cell mass.)

The subject of the next series is BXPC-3. As to the kind of experiment: Growth inhibition of human BxPC3 cells by sulforhodamine B method. It counts as functional. In a few lines:
as §3

A further series has as its system SF-295. As to the kind of experiment: Growth inhibition of human SF295 cells by sulforhodamine B method. It counts as functional. In a few lines: as §3
For the next series, the system named is NCI-H460. In words: Growth inhibition of human NCI-H460 cells by sulforhodamine B method. It counts as functional. In a few lines:
as §3

Another series concerns DU-145. In words: Growth inhibition of human DU145 cells by sulforhodamine B method. It counts as functional. The procedure, abridged: as §3
The next series concerns Enterococcus faecalis. As to the kind of experiment: Antimicrobial activity against Enterococcus faecalis ATCC 29212 by broth microdilution assay. It counts as functional. The procedure, abridged:
(§4)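 Broth microdilution following NCCLS standards: M7-A5 for aerobic bacteria and M27-A2 for yeasts. Each assay was repeated at least twice on separate days.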
In general terms: Dilution methods test growth across graded concentrations, often in twofold steps.

Series [4] concerns MCF7. In words: Growth inhibition of human MCF7 after 48 hrs by sulforhodamine B method. Type of series: functional, cell-based. The settings on record: MCF7, 48 h. In a few lines: as §3
Series [5] is filed under the species Bos taurus. In words: Displacement of [3H]colchicine from bovine tubulin at 50 uM. The procedure, abridged:
as §1

For the next series, the system named is Cryptococcus neoformans. In words: Antimicrobial activity against Cryptococcus neoformans ATCC 90112 by broth microdilution assay. It counts as functional. The procedure, abridged: as §4
The next series deals with Neisseria gonorrhoeae. In words: Antimicrobial activity against Neisseria gonorrhoeae ATCC 49226 by broth microdilution assay. It counts as functional. The procedure, abridged: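 Screened by broth microdilution following NCCLS guidelines for bacteria grown aerobically. Each assay was repeated at least twice, on separate days.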
Another series concerns Streptococcus pneumoniae. As to the kind of experiment: Antimicrobial activity against Streptococcus pneumoniae ATCC 6303 by broth microdilution assay. It counts as functional. In a few lines:
as §4

The nature of series [6]: Solubility in water. It counts as physicochemical.
A short description of series [7]: Inhibition of bovine brain tubulin assembly. Also on record: species or system Bos taurus. In a few lines: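 Bovine brain tubulin at 1.0 mg/mL (10 µM) assembled with varying inhibitor concentrations. IC50 reported in µM ± SD.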
Series [8] has as its system MCF7. As to the kind of experiment: Increase in mitotic index in human MCF7 cells at 10 times the IC50 concentration after 16 hrs. Type of series: functional. The procedure, abridged: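 MCF-7 cells grown with drug for 16 h, then DNA stain added. Result is the percentage of cells in mitosis.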

Molecules are shown by their SMILES. Converted amounts (≈) assume the structure as drawn. Where only a bound is given, the exact number is not on record here.

For `COc1ccc(/C=C\c2cc(OC)c(OC)c(OC)c2)cc1O` [COMBRETASTATIN A4], the Activity came out at 98% in the series listed under Bos taurus [1], 0% in the series listed under Bos taurus [2] and 0% in the series filed under Bos taurus [3].
Compound `CC[C@H](C)[C@@H]([C@@H](CC(=O)N1CCC[C@H]1[C@H](OC)[C@@H](C)C(=O)N[C@@H](Cc1ccccc1)c1nccs1)OC)N(C)C(=O)[C@@H](NC(=O)[C@H](C(C)C)N(C)C)C(C)C` [DOLASTATIN-10] showed an Activity in the series filed under Bos taurus [2] of 96%.
As to `COc1ccc(/C=C\c2cc(OC)c3c(c2)OCO3)cc1NC(=O)[C@H](Cc1ccc(OP(=O)(OCc2ccccc2)OCc2ccccc2)cc1)NC(=O)OCc1ccccc1`, the GI50 (in general, the concentration giving 50% growth inhibition) with P388 was 0.133 µg/mL (≈ 0.155 µM); in the series on BXPC-3, above 10 µg/mL; in the series on SF-295, above 10 µg/mL; in the series with NCI-H460, above 10 µg/mL; in the series on DU-145, above 10 µg/mL; with MCF7 [4], above 10 µg/mL. In addition, in the series with Enterococcus faecalis, the MIC (usually the least concentration at which growth counts as inhibited) stood at 64 µg/mL (≈ 74.7 µM).
Take `CC[C@H](C)[C@@H]([C@@H](CC(=O)N1CCC[C@H]1[C@H](OC)[C@@H](C)C(=O)O)OC)N(C)C(=O)[C@@H](NC(=O)[C@H](C(C)C)N(C)C)C(C)C`: the Activity in the series filed under Bos taurus [5] was 5.2%; in the series filed under Bos taurus [3] it was 87%.
Turning to `COc1ccc(/C=C\c2cc(OC)c3c(c2)OCO3)cc1NC(=O)[C@H](C)[C@@H](OC)[C@@H]1CCCN1.O=C(O)C(F)(F)F`, the GI50 in the series with P388 was found to be 0.0263 µg/mL; with BXPC-3, 0.23 µg/mL; in the series on SF-295 it was 0.054 µg/mL; in the series with NCI-H460, 0.062 µg/mL; in the series on DU-145, 0.26 µg/mL; in the series with MCF7 [4], 0.07 µg/mL. Besides, the MIC against Cryptococcus neoformans was found to be 64 µg/mL; in the series on Neisseria gonorrhoeae it was 16 µg/mL; in the series with Streptococcus pneumoniae it was 8 µg/mL; against Enterococcus faecalis, 32 µg/mL.
As to `COc1ccc(/C=C\c2cc(OC)c3c(c2)OCO3)cc1NC(=O)[C@H](Cc1ccc(OC(C)(C)C)cc1)NC(=O)OCc1ccccc1`, the GI50 with P388 is 0.38 µg/mL (≈ 0.582 µM); in the series on BXPC-3, 0.049 µg/mL (≈ 0.0751 µM); in the series on SF-295 it was 0.44 µg/mL (≈ 0.674 µM); in the series on NCI-H460, 0.41 µg/mL (≈ 0.628 µM); in the series on DU-145, 0.39 µg/mL (≈ 0.597 µM); in the series on MCF7 [4], 0.36 µg/mL (≈ 0.552 µM).
The compound `COc1ccc(/C=C\c2cc(OC)c3c(c2)OCO3)cc1NC(=O)[C@H](Cc1ccc(OP(=O)(OCc2ccccc2)OCc2ccccc2)cc1)NP(=O)(OCc1ccccc1)OCc1ccccc1` gave a GI50 with P388 of 10 µg/mL (≈ 10.2 µM).
`COc1ccc(/C=C\c2cc(OC)c3c(c2)OCO3)cc1NC(=O)[C@H](C)[C@@H](OC)[C@@H]1CCCN1C(=O)OC(C)(C)C`: the GI50 in the series on P388 stood at 0.225 µg/mL (≈ 0.396 µM); in the series with BXPC-3, 0.58 µg/mL (≈ 1.02 µM); in the series with SF-295, 0.53 µg/mL (≈ 0.932 µM); with NCI-H460, 0.75 µg/mL (≈ 1.32 µM); in the series with DU-145, 1.9 µg/mL (≈ 3.34 µM); with MCF7 [4], 0.38 µg/mL (≈ 0.668 µM). Also, the MIC in the series on Cryptococcus neoformans is 64 µg/mL (≈ 113 µM).
Turning to `COc1ccc(/C=C\c2cc(OC)c3c(c2)OCO3)cc1NC(=O)[C@H](Cc1ccc(OP(=O)([O-])O)cc1)NP(=O)(O)O.[Na+]`, the GI50 in the series with P388 was 0.27 µg/mL; in the series on BXPC-3, 18.6 µg/mL; in the series with SF-295, above 1 µg/mL; in the series on NCI-H460 it was above 1 µg/mL; with DU-145, above 1 µg/mL; in the series on MCF7 [4] it was 1.3 µg/mL. This compound gave an MIC with Neisseria gonorrhoeae of 4 µg/mL.
As to `COc1ccc(/C=C\c2cc(OC)c3c(c2)OCO3)cc1NC(=O)[C@@H](N)CC(=O)[O-].[Na+]`, the GI50 in the series on P388 amounted to 0.361 µg/mL; with BXPC-3, 0.38 µg/mL; in the series on SF-295, 0.25 µg/mL; in the series on NCI-H460, 0.3 µg/mL; with DU-145 it was 0.33 µg/mL; with MCF7 [4], 0.51 µg/mL. The solubility (commonly the dissolved amount per volume that the medium holds) in series [6] is below 100 µg/mL.
Regarding `COc1ccc(/C=C\c2cc(OC)c3c(c2)OCO3)cc1N`, the figures for the Activity in the series filed under Bos taurus [1], in the series listed under Bos taurus [2] and in the series listed under Bos taurus [3] were 85%, 0% and 0%, respectively.
As for `COc1ccc(/C=C\c2cc(OC)c3c(c2)OCO3)cc1NC(=O)[C@H](CC(=O)OC(C)(C)C)NC(=O)OC(C)(C)C`, the GI50 with P388 was determined as 0.385 µg/mL (≈ 0.675 µM); with BXPC-3, 3.4 µg/mL (≈ 5.96 µM); in the series with SF-295 it was 2.4 µg/mL (≈ 4.21 µM); in the series with NCI-H460, 1.7 µg/mL (≈ 2.98 µM); in the series on DU-145 it was 2.3 µg/mL (≈ 4.03 µM); in the series on MCF7 [4], 3 µg/mL (≈ 5.26 µM).
As for `CC[C@H](C)[C@@H]([C@@H](CC(=O)N1CCC[C@H]1[C@H](OC)[C@@H](C)C(=O)Nc1cc(/C=C\c2cc(OC)c3c(c2)OCO3)ccc1OC)OC)N(C)C(=O)[C@@H](NC(=O)[C@H](C(C)C)N(C)C)C(C)C`, the GI50 is below 0.01 µg/mL in the series with P388; 0.048 µg/mL (≈ 0.0545 µM) with BXPC-3; 0.0031 µg/mL (≈ 0.00352 µM) in the series with SF-295; 0.025 µg/mL (≈ 0.0284 µM) in the series with NCI-H460; 0.02 µg/mL (≈ 0.0227 µM) with DU-145; 0.032 µg/mL (≈ 0.0364 µM) with MCF7 [4]. Also, the IC50 (usually the concentration at which inhibition is half-maximal) in [7] worked out at 1.3 µM. The Activity in the series filed under Bos taurus [5] stood at 30%; in the series filed under Bos taurus [2] it was 48%; in the series listed under Bos taurus [3] it was 87%; in the series with MCF7 [8] it was 57%.
Turning to `COc1ccc(/C=C\c2cc(OC)c3c(c2)OCO3)cc1NC(=O)[C@@H](N)Cc1ccc(OP(=O)(O)O)cc1`, the GI50 is above 10 µg/mL with P388; above 1 µg/mL in the series on BXPC-3; above 1 µg/mL in the series with SF-295; above 1 µg/mL in the series on NCI-H460; above 1 µg/mL with DU-145; above 1 µg/mL in the series on MCF7 [4]. Further, the MIC against Neisseria gonorrhoeae is 0.125 µg/mL (≈ 0.23 µM); against Enterococcus faecalis, 16 µg/mL (≈ 29.5 µM).
As for `COc1ccc(/C=C\c2cc(OC)c3c(c2)OCO3)cc1NC(=O)[C@@H](N)Cc1ccc(O)cc1.Cl`, the 50% growth inhibitory concentration (GI50) in the series with P388 was determined as 0.0329 µg/mL; in the series on BXPC-3, 0.064 µg/mL; with SF-295 it was 0.064 µg/mL; with NCI-H460 it was 0.096 µg/mL; in the series on DU-145 it was 0.08 µg/mL; with MCF7 [4], 0.041 µg/mL. This compound also yielded a solubility in series [6] below 100 µg/mL.
